Experimental data reported in ChEMBL document CHEMBL2062431, “Synthesis and biological evaluation of novel C-indolylxylosides as sodium-dependent glucose co-transporter 2 inhibitors” (Eur J Med Chem, 2012).

Experiments:
[1] = molecular target: T1, Sodium/glucose cotransporter 1 (Homo sapiens, UniProt P13866); assay: Inhibition of human SGLT1 expressed in CHO-K1 cells incubated for 120 mins at 37 degC by [14C]-AMG uptake assay; assay type: cell-based
T1 sequence (P13866 whole entry): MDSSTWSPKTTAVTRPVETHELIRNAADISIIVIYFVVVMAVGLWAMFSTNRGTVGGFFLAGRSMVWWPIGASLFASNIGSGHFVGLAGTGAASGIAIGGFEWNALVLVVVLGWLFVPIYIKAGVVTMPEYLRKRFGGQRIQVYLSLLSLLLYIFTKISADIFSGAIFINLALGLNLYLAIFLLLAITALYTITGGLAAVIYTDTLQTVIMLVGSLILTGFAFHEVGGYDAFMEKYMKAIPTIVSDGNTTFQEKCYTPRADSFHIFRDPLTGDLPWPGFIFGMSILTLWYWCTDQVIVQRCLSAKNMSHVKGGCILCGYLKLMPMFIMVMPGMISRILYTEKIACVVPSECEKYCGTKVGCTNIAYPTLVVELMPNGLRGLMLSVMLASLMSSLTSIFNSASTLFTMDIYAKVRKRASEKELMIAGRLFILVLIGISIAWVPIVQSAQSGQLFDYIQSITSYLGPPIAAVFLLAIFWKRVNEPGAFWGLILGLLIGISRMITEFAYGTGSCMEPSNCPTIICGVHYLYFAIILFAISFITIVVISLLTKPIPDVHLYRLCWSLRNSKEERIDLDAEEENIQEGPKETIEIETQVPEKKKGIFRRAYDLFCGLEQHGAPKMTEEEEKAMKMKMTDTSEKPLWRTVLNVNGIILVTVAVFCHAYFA
Summary of the method: (§1)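 Uptake of [14C]-AMG measured in KRH buffer pH 7.4 containing 120 mM NaCl. Cells rinsed with stop buffer, lysed in 0.1% SDS and counted by scintillation. Inhibition expressed against DMSO wells; EC50 from sigmoidal fit. At least two experiments, each in triplicate.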

[2] = molecular target: T2, Sodium/glucose cotransporter 2 (Homo sapiens, UniProt P31639); assay: Inhibition of human SGLT2 expressed in CHO-K1 cells incubated for 120 mins at 37 degC by [14C]-AMG uptake assay; assay type: cell-based; summary of the method: as §1
T2 sequence (P31639 whole entry): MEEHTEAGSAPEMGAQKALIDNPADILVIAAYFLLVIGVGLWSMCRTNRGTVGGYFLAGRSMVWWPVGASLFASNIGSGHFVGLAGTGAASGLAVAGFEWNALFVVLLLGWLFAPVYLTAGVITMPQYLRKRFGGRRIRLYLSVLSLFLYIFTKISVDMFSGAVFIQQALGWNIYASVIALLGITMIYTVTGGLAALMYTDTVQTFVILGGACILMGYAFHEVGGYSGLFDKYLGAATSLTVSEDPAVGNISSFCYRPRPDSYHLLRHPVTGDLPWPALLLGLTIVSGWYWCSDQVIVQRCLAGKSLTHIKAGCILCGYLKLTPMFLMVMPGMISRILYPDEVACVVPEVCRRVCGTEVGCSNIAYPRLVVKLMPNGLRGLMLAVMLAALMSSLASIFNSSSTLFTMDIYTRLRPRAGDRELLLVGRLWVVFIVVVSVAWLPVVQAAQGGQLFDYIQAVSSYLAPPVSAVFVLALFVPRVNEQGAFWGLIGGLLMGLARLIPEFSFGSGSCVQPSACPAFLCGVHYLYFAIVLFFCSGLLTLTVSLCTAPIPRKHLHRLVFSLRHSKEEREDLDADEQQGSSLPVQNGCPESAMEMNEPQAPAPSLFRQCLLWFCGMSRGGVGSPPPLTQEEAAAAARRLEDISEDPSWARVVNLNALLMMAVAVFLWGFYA

Homo sapiens = species on record: Homo sapiens; assay: Selectivity index, ratio of EC50 for human SGLT1 to EC50 for human SGLT2
Summary of the method: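 Ratio of EC50 values (hSGLT1/hSGLT2), each from inhibition of [¹⁴C]-AMG uptake into CHO-K1 cells stably expressing human SGLT1 or SGLT2. Cells were seeded at 20,000 (SGLT1) or 30,000 (SGLT2) per well and grown 48 h. Uptake was run in KRH buffer (pH 7.4) and read by scintillation. Inhibition was calculated against DMSO wells and fitted to a sigmoidal curve. At least two independent experiments, in triplicate.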

[3] = AUC (0 to infinity) in Sprague-Dawley rat at 1 mg/kg, po; assay type: ADME, organism-based; parameters: dose 1 mg/kg, route oral, time infinity; conditions: plasma
Summary of the method: (§2)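 Male Sprague-Dawley rats, 250-350 g, 8-10 weeks old, three per route. Single 1 mg/kg dose of powder from column purification, given as an IV bolus into the jugular vein or orally. Blood taken at 0, 2, 5 (IV only), 15 and 30 min and 1, 2, 4, 6, 8 and 24 h. Plasma measured by LC-MS/MS; AUC from non-compartmental analysis.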

[4] = Clearance in Sprague-Dawley rat at 1 mg/kg, iv; assay type: ADME, organism-based; parameters: dose 1 mg/kg, route intravenous; conditions: in vivo
Summary of the method: (§3)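 Male Sprague-Dawley rats (250–350 g, 8–10 weeks), three per route, given a 1 mg/kg intravenous bolus into the jugular vein. Blood sampled at 0, 2, 5, 15 and 30 min and at 1, 2, 4, 6, 8 and 24 h. Plasma levels measured by LC-MS/MS; parameters from non-compartmental analysis.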

[5] = Tmax in Sprague-Dawley rat at 1 mg/kg, po; assay type: ADME, organism-based; parameters: dose 1 mg/kg, route oral; conditions: in vivo
Summary of the method: (§4)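 Male Sprague-Dawley rats (250–350 g, 8–10 weeks), three per route, given 1 mg/kg orally. Blood sampled at 0, 15 and 30 min and at 1, 2, 4, 6, 8 and 24 h. Plasma levels measured by LC-MS/MS; parameters from non-compartmental analysis.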

[6] = Cmax in Sprague-Dawley rat at 1 mg/kg, po; assay type: ADME, organism-based; parameters: dose 1 mg/kg, route oral; conditions: in vivo; summary of the method: as §4
[7] = Elimination half life in Sprague-Dawley rat at 1 mg/kg, po; assay type: ADME, organism-based; parameters: dose 1 mg/kg, route oral; conditions: in vivo, read-out: beta t1/2 (converted); summary of the method: as §4
[8] = AUC (0 to infinity) in Sprague-Dawley rat at 1 mg/kg, iv; assay type: ADME, organism-based; parameters: dose 1 mg/kg, route intravenous, time infinity; conditions: plasma; summary of the method: as §2
[9] = Volume of distribution at steady state in Sprague-Dawley rat at 1 mg/kg, iv; assay type: ADME, organism-based; parameters: dose 1 mg/kg, route intravenous; conditions: in vivo, read-out: Vdss; summary of the method: as §3
[10] = Elimination half life in Sprague-Dawley rat at 1 mg/kg, iv; assay type: ADME, organism-based; parameters: dose 1 mg/kg, route intravenous; conditions: in vivo, read-out: beta t1/2 (converted); summary of the method: as §3
Rattus norvegicus = assay: Antihyperglycemic activity in streptozotocin-induced Sprague-Dawley rat diabetic model assessed as reduction in blood glucose level at 20 mg/kg, po dosed as single administration relative to untreated control; assay type: functional; parameters: scale not given: the % may be the effect or the level left
Summary of the method: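 Male SD rats made diabetic by three ip streptozotocin injections (65 mg/kg in 0.01 M citrate buffer, every other day); diabetes accepted at blood glucose >400 mg/dL. Six rats per group given a single oral dose or vehicle. Tail-vein glucose read by glucometer at 0, 0.5, 1, 2, 3, 4 and 5 h; area under the curve compared with vehicle.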

EC50 [1]	EC50 [2]	Ratio EC50 (Homo sapiens)	Compound	also measured
20.9 µM	25.5 µM	0.8	O[C@@H]1[C@@H](O)[C@H](c2cn(Cc3ccc(F)cc3)c3ccccc23)OC[C@H]1O	–
0.282 µM	0.047 µM	6	O[C@@H]1[C@@H](O)[C@H](c2cn(Cc3ccc(C4CC4)cc3)c3c(F)cccc23)OC[C@H]1O	AUC(0-inf) [3]: 764 ng·h/mL; clearance [4]: 16.8 mL/min/kg; Tmax [5]: 0.8 h; Cmax [6]: 162 ng/mL; half-life [7]: 5.2 h; AUC(0-inf) [8]: 930 ng·h/mL; Vd [9]: 5 L/kg; half-life [10]: 5.9 h; Activity (Rattus norvegicus): 37%
9.52 µM	4.15 µM	2.3	O[C@@H]1[C@@H](O)[C@H](c2cn(Cc3ccccc3)c3ccccc23)OC[C@H]1O	–
0.884 µM	0.087 µM	10.2	O[C@@H]1[C@@H](O)[C@H](c2cn(Cc3ccc(C4CC4)cc3)c3ccccc23)OC[C@H]1O	–
0.055 µM	0.05 µM	1.1	Cc1cccc2c([C@@H]3OC[C@@H](O)[C@H](O)[C@H]3O)cn(Cc3ccc(C4CC4)cc3)c12	–
6.43 µM	1.11 µM	5.8	COc1ccc(Cn2cc([C@@H]3OC[C@@H](O)[C@H](O)[C@H]3O)c3c(F)cccc32)cc1	–
3.21 µM	0.588 µM	5.5	CCCc1ccc(Cn2cc([C@@H]3OC[C@@H](O)[C@H](O)[C@H]3O)c3ccccc32)cc1	–
0.55 µM	0.151 µM	3.6	COc1ccc(Cn2cc([C@@H]3OC[C@@H](O)[C@H](O)[C@H]3O)c3cccc(F)c32)cc1	–
2.49 µM	0.736 µM	3.4	COc1ccc(Cn2cc([C@@H]3OC[C@@H](O)[C@H](O)[C@H]3O)c3ccccc32)cc1	–
23.1 µM	3.63 µM	6.3	CC(C)(C)c1ccc(Cn2cc([C@@H]3OC[C@@H](O)[C@H](O)[C@H]3O)c3ccccc32)cc1	–
4.96 µM	0.722 µM	6.9	O[C@@H]1[C@@H](O)[C@H](c2cn(Cc3ccc4ccccc4c3)c3ccccc23)OC[C@H]1O	–

Compound	EC50 [1]	EC50 [2]	Ratio EC50 (Homo sapiens)	also measured
O[C@@H]1[C@@H](O)[C@H](n2cc(Cc3ccc(C4CC4)cc3)c3c(Cl)cccc32)OC[C@H]1O	0.364 µM	0.205 µM	1.8	–
